18 compounds from ChEMBL document CHEMBL4261611, “Identification of steroidal derivatives inhibiting the transformations of allopregnanolone and estradiol by 17β-hydroxysteroid dehydrogenase type 10” (Bioorg Med Chem Lett, 2018) can be followed below.

The structures appear in SMILES notation. Calls of active or inactive are those of the source. No cut-off for these calls is given here.

Data set [1] concerns the target T1, 3-hydroxyacyl-CoA dehydrogenase type-2 (Mus musculus) (UniProt O08756).
T1 sequence (whole entry): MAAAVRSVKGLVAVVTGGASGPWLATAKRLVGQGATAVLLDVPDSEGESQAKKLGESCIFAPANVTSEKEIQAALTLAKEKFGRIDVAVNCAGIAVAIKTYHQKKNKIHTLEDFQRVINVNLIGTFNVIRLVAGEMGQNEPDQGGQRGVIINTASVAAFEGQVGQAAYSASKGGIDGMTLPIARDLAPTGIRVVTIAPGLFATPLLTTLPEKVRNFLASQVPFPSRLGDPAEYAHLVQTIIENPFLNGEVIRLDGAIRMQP
The data set can be described thus: Inhibition of recombinant mouse full-length 17beta-HSD10 (2 to 261 residues) assessed as reduction in transformation of [14C]-E2 to E1 at 100 uM after 48 hrs in presence of 1 mM NAD+ cofactor by liquid scintillation counting method.

Data set [2] concerns the target T1, 3-hydroxyacyl-CoA dehydrogenase type-2 (Mus musculus). Description: Inhibition of recombinant mouse full-length 17beta-HSD10 (2 to 261 residues) assessed as reduction in transformation of [14C]-E2 to E1 at 300 uM after 48 hrs in presence of 1 mM NAD+ cofactor by liquid scintillation counting method relative to control. The procedure, abridged: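 Single-concentration screen at 300 μM inhibitor. Purified 17β-HSD10 (400 ng/mL), 1 mM NAD⁺, 1 μM [¹⁴C]-E2/E2 (1:9), 48 h incubation. E2-to-E1 conversion was measured and inhibition expressed relative to uninhibited transformation. Results are mean ± SEM.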

For data set [3] the target is unchanged. The data set can be described thus: Inhibition of recombinant mouse full-length 17beta-HSD10 (2 to 261 residues) assessed as reduction in transformation of [3H]-ALLOP to 5alpha-DHP at 100 uM after 48 hrs in presence of 1 mM NAD+ cofactor by liquid scintillation counting method relative to control. The procedure, abridged: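 Screen at 100 μM inhibitor, 48 h, with 400 ng/mL purified enzyme, 1 mM NAD⁺ and 1 μM [³H]-ALLOP/ALLOP (1:99). ALLOP-to-5α-DHP conversion was expressed as % inhibition versus the no-inhibitor transformation. Results are mean ± SEM.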

Data set [4] is described as follows: Octanol/water partition co-efficient, log P of the compound. It counts as physicochemical. The procedure, abridged: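 Octanol/water partition coefficient calculated in silico, not measured.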
The target of data set [5] is T2, 3-hydroxyacyl-CoA dehydrogenase type-2 (Mus musculus, UniProt O08756).
T2 sequence (O08756 whole entry): T1 sequence (whole entry)
The data set can be described thus: Inhibition of recombinant mouse full-length 17beta-HSD10 (2 to 261 residues) assessed as reduction in transformation of [3H]-ALLOP to 5alpha-DHP after 48 hrs in presence of 1 mM NAD+ cofactor by liquid scintillation counting method. The procedure, abridged:
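Purified 17β-HSD10 (400 ng/mL), 1 mM NAD⁺, 1 μM [³H]-ALLOP/ALLOP (1:99), 48 h incubation. Oxidation to 5α-DHP was measured over a range of inhibitor concentrations to build inhibition curves and estimate IC50. Results are mean ± SEM.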

Data set [6] deals with T2, 3-hydroxyacyl-CoA dehydrogenase type-2. The data set can be described thus: Inhibition of recombinant mouse full-length 17beta-HSD10 (2 to 261 residues) assessed as reduction in transformation of [14C]-E2 to E1 after 48 hrs in presence of 1 mM NAD+ cofactor by liquid scintillation counting method. The procedure, abridged:
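Purified 17β-HSD10 at 400 ng/mL with 1 mM NAD⁺ and substrate [¹⁴C]-E2/E2 (1:9) at 1 μM total, incubated 48 h. E2-to-E1 oxidation was followed with radiolabel. Percent inhibition over a dose range was used for dose-response curves and IC50 estimation. Results are mean ± SEM.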

Data set [7] in a line: Solubility of the compound at 600 to 1000 uM. It is filed as physicochemical.
Data set [8] can be described thus: Blood-brain transfer coefficient in mouse administered via perfusion. It is filed as ADME, tissue-based. Particulars: in vivo, other.
Data set [9] can be described thus: Effect on mouse brain penetration assessed as [14C]-sucrose uptake administered via perfusion. It counts as ADME, tissue-based. Particulars: in vivo.

Regarding `COc1cccc(CN2CCN(C[C@@]3(O)CC[C@@]4(C)[C@@H](CC[C@@H]5[C@@H]4CC[C@@]4(C)[C@H]5CC[C@]4(C)O)C3)CC2)c1`, the inhibition entry in [1] was “inactive”. In addition, the inhibition in [2] stood at 22.6%; in [3], 21.9%. Further, the logP in [4] is 5.06.

As for `CN(C)S(=O)(=O)c1ccc(NC(=S)N2CCN(C[C@@]3(O)CC[C@@]4(C)[C@@H](CC[C@@H]5[C@@H]4CC[C@]4(C)C(=O)CC[C@@H]54)C3)CC2)cc1`, the inhibition entry in [1] is “inactive”. In addition, the inhibition in [2] came out at 0.3%; in data set [3], 13.3%. The lipophilicity (logP) in data set [4] amounted to 3.32.

With `CCN(C)S(=O)(=O)N1CCN(C[C@@]2(O)CC[C@@]3(C)[C@@H](CC[C@@H]4[C@@H]3CC[C@]3(C)C(=O)CC[C@@H]43)C2)CC1`, the inhibition result in data set [1] is “inactive”. Also, the inhibition in [2] worked out at 10.2%; in data set [3] it was 0%. In data set [4], this compound gave a log partition coefficient (logP) of 2.97.

With `Cc1cc(C)cc(C(=O)N2CCN(C[C@@]3(O)CC[C@@]4(C)[C@@H](CC[C@@H]5[C@@H]4CC[C@]4(C)C(=O)CC[C@@H]54)C3)CC2)c1`, in data set [1], the inhibition result was “inactive”. The inhibition in data set [3] amounted to 1.5%. This compound had a lipophilicity (logP) in data set [4] of 4.86.

`COc1cc(CN2CCN(C[C@@]3(O)CC[C@@]4(C)[C@@H](CC[C@@H]5[C@@H]4CC[C@]4(C)C(=O)CC[C@@H]54)C3)CC2)ccc1C`: the inhibition result in data set [1] was “inactive”. Further, the inhibition in [2] came out at 31%; in [3], 12.5%. The compound also had a lipophilicity (logP) in data set [4] of 4.72.

Turning to `COc1cccc(CN2CCN(C[C@@]3(O)CC[C@@]4(C)[C@@H](CC[C@@H]5[C@@H]4CC[C@]4(C)C(=O)C(C)(C)C[C@@H]54)C3)CC2)c1`, the inhibition result in data set [1] was “inactive”. Moreover, the values for the inhibition in [2] and in data set [3] were 24.6% and 11.1%, respectively. In data set [4], this compound yielded a lipophilicity (logP) of 5.57.

As for `CC(=O)c1cccc(C(=O)N2CCN(C[C@@]3(O)CC[C@@]4(C)[C@@H](CC[C@@H]5[C@@H]4CC[C@]4(C)C(=O)CC[C@@H]54)C3)CC2)c1`, the inhibition result in [1] was “inactive”. For the same compound, in [3], the inhibition is 5%. Further, the logP in data set [4] stood at 3.85.

`C[C@]12CC[C@](O)(CN3CCN(C(=O)c4ccc(C(=O)c5ccccc5)cc4)CC3)C[C@@H]1CC[C@@H]1[C@@H]2CC[C@]2(C)C(=O)CC[C@@H]12`: the inhibition entry in data set [1] is “inactive”. Besides, the inhibition in data set [2] amounted to 58.8%; in [3] it was 8%. The compound also yielded a logP in [4] of 4.99.

As to `C[C@]12CC[C@@H]3c4ccc(O)cc4CC[C@H]3[C@@H]1CC[C@@H]2O` [ESTRADIOL], the IC50 in data set [5] came to 770 µM; in data set [6], 155 µM.

Regarding `COc1cccc(CN2CCN(C[C@@]3(O)CC[C@@]4(C)[C@@H](CC[C@@H]5[C@@H]4CC[C@@]4(C)[C@H]5CCC4(F)F)C3)CC2)c1`, the inhibition result in data set [1] was “inactive”. Also, in [7], the solubility entry was “Insoluble”. Besides, the inhibition in data set [2] was 13.3%; in [3], 38.6%. This compound came in with a logP in [4] of 5.57.

In the case of `C[C@]12CC[C@](O)(CN3CCN(C(=S)NCc4cccc(C(F)(F)F)c4)CC3)C[C@@H]1CC[C@@H]1[C@@H]2CC[C@]2(C)C(=O)CC[C@@H]12`, the inhibition entry in data set [1] is “inactive”. Further, the inhibition came out at 8.5% in [2] and 34.2% in data set [3]. In [4], this compound yielded a logP of 3.85.

For the compound `COc1cccc(CN2CCN(C[C@@]3(O)CC[C@@]4(C)[C@@H](CC[C@@H]5[C@@H]4CC[C@]4(C)[C@@H](O)CC[C@@H]54)C3)CC2)c1`, in data set [1], the inhibition entry was “inactive”. In addition, the results for the inhibition in data set [2] and in data set [3] were 13.7% and 0%, respectively. Moreover, in [4], the logP amounted to 4.67.

For `COc1cccc(CN2CCN(C[C@@]3(O)CC[C@@]4(C)[C@@H](CC[C@@H]5[C@@H]4CC[C@]4(C)C(=O)CC[C@@H]54)C3)CC2)c1`, the inhibition result in data set [1] is “inactive”. Also, the half-maximal inhibitory concentration (IC50) in [5] was 985 µM; in data set [6] it was 710 µM. The results for the inhibition in data set [2] and in data set [3] were 30% and 14.7%, respectively. In [4], this compound registered a logP of 4.43. Further, in [8], the Kin fell in the range of 13.8 to 32.7 µL/s/g. In [9], the Activity result was “Non-Toxic”.

For `COc1cccc(CN2CCN(C[C@@]3(O)CC[C@@]4(C)[C@@H](CC[C@@H]5[C@@H]4CC[C@]4(C)[C@H](O)CC[C@@H]54)C3)CC2)c1`, the inhibition entry in [1] is “inactive”. In addition, the half-inhibitory concentration (IC50) in data set [5] stood at 235 µM; in [6], 610 µM. Besides, the inhibition in [2] amounted to 31.7%; in [3], 41.7%. The compound also showed a log partition coefficient (logP) in [4] of 4.67.

On to `C[C@]12CC[C@](O)(CN3CCN(C(=O)c4ccc(-c5ccccc5)cc4)CC3)C[C@@H]1CC[C@@H]1[C@@H]2CC[C@]2(C)C(=O)CC[C@@H]12`, for which the inhibition entry in [1] was “inactive”. In addition, the inhibition in [2] amounted to 29.4%; in data set [3] it was 19.3%. Besides, the logP in data set [4] stood at 5.3.

As to `CN1C(=O)CN=C(c2ccccc2)c2cc(Cl)ccc21` [DIAZEPAM], the Kin in data set [8] was in the range of 50 to 60 µL/s/g.

`C#C[C@]1(O)CC[C@H]2[C@@H]3CC[C@H]4C[C@@](O)(CN5CCN(Cc6cccc(OC)c6)CC5)CC[C@]4(C)[C@H]3CC[C@@]21C`: in data set [1], the inhibition entry was “inactive”. The inhibition came to 44.5% in [2] and 20% in data set [3]. Moreover, in data set [4], the log partition coefficient (logP) is 4.93.

`C[C@]12CC[C@](O)(CN3CCN(Cc4cnc5ccccc5c4)CC3)C[C@@H]1CC[C@@H]1[C@@H]2CC[C@]2(C)C(=O)CC[C@@H]12`: the inhibition entry in [1] was “inactive”. The inhibition in data set [2] was 36.1%; in data set [3] it was 15.2%. In data set [4], this compound gave a logP of 4.58.
